Results taken from ChEMBL document CHEMBL3102739, “Synthesis and antiproliferative activity of conformationally restricted 1,2,3-triazole analogues of combretastatins in the sea urchin embryo model and against human cancer cell lines” (Bioorg Med Chem, 2014).

What was measured:
CAKI-1 = assay: Growth inhibition of human CAKI-1 cells after 48 hrs by SRB assay; type: functional; settings: CAKI-1, 48 h
A549 = assay: Growth inhibition of human A549 cells after 48 hrs by SRB assay; type: functional; settings: A549, 48 h
BT-549 = assay: Growth inhibition of human BT549 cells after 48 hrs by SRB assay; type: functional; settings: BT-549, 48 h
OVCAR-8 = assay: Growth inhibition of human OVCAR8 cells after 48 hrs by SRB assay; type: functional; settings: OVCAR-8, 48 h
Paracentrotus lividus [1] = assay: Antimitotic activity against sea urchin embryo free-swimming blastula model assessed as embryo spinning compound treated at 8 to 10 hrs post-fertilization measured after 0.25 to 20 hrs; type: functional, Blastula stage
Paracentrotus lividus [2] = assay: Antimitotic activity against sea urchin embryo model assessed as cleavage arrest of fertilized egg compound treated at 8 to 20 mins post-fertilization and 45 to 55 mins prior to first mitotic cycle completion measured 2.5 to 5.5 hrs post-fertilization; type: functional
In short: (§1)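 Fertilized eggs are exposed 8–20 min after fertilization to 2-fold decreasing concentrations. Stocks are 10 mM in DMSO, then diluted 10-fold in 95% EtOH; final DMSO is at most 0.05% and EtOH at most 1%. Embryos are kept as a monolayer, up to 2000 embryos/mL, in filtered seawater at room temperature. The value is the threshold concentration giving cleavage alteration, embryo death before hatching or full mitotic arrest. Duplicates were run.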

MDA-MB-468 = assay: Growth inhibition of human MDA-MB-468 cells after 48 hrs by SRB assay; type: functional; settings: MDA-MB-468, 48 h
NCI-H322M = assay: Growth inhibition of human NCI-H322M cells after 48 hrs by SRB assay; type: functional
SF-268 = assay: Growth inhibition of human SF268 cells after 48 hrs by SRB assay; type: functional; settings: SF-268, 48 h
786-0 = assay: Growth inhibition of human 786-0 cells after 48 hrs by SRB assay; type: functional; settings: 786-0, 48 h
MCF7 = assay: Growth inhibition of human MCF7 cells after 48 hrs by SRB assay; type: functional; settings: MCF7, 48 h
RPMI-8226 = assay: Growth inhibition of human RPMI8226 cells after 48 hrs by SRB assay; type: functional; settings: RPMI-8226, 48 h
Paracentrotus lividus [3] = assay: Antimitotic activity against sea urchin embryo model assessed as cleavage alteration of fertilized egg compound treated at 8 to 20 mins post-fertilization and 45 to 55 mins prior to first mitotic cycle completion measured 2.5 to 5.5 hrs post-fertilization; type: functional; in short: as §1
KM12 = assay: Growth inhibition of human KM12 cells after 48 hrs by SRB assay; type: functional; settings: KM12, 48 h
SN12C = assay: Growth inhibition of human SN12C cells after 48 hrs by SRB assay; type: functional
HT-29 = assay: Growth inhibition of human HT-29 cells after 48 hrs by SRB assay; type: functional; settings: HT-29, 48 h
NCI-H460 = assay: Growth inhibition of human NCI-H460 cells after 48 hrs by SRB assay; type: functional; settings: NCI-H460, 48 h
K562 = assay: Growth inhibition of human K562 cells after 48 hrs by SRB assay; type: functional; settings: K562, 48 h
[4] = Growth inhibition of human RXF393 cells after 48 hrs by SRB assay; type: functional; settings: RXF 393, 48 h
[5] = Growth inhibition of human Hs578T cells after 48 hrs by SRB assay; type: functional; settings: Hs-578T
[6] = Growth inhibition of human OVCAR4 cells after 48 hrs by SRB assay; type: functional; settings: OVCAR-4, 48 h
[7] = Growth inhibition of human UACC257 cells after 48 hrs by SRB assay; type: functional; settings: UACC-257, 48 h
NCI-H23 = assay: Growth inhibition of human NCI-H23 cells after 48 hrs by SRB assay; type: functional; settings: NCI-H23, 48 h
SK-OV-3 = assay: Growth inhibition of human SKOV3 cells after 48 hrs by SRB assay; type: functional; settings: SK-OV-3, 48 h
SF-295 = assay: Growth inhibition of human SF295 cells after 48 hrs by SRB assay; type: functional; settings: SF-295, 48 h
[8] = Growth inhibition of human OVCAR5 cells after 48 hrs by SRB assay; type: functional; settings: OVCAR-5, 48 h
CCRF-CEM = assay: Growth inhibition of human CCRF-CEM cells after 48 hrs by SRB assay; type: functional
HCT-116 = assay: Growth inhibition of human HCT116 cells after 48 hrs by SRB assay; type: functional; settings: HCT-116, 48 h
DU-145 = assay: Growth inhibition of human DU145 cells after 48 hrs by SRB assay; type: functional; settings: DU-145, 48 h
NCI-H226 = assay: Growth inhibition of human NCI-H226 cells after 48 hrs by SRB assay; type: functional; settings: NCI-H226, 48 h
COLO 205 = assay: Growth inhibition of human COLO205 cells after 48 hrs by SRB assay; type: functional; settings: COLO 205, 48 h
[9] = Growth inhibition of human SF539 cells after 48 hrs by SRB assay; type: functional; settings: SF-539, 48 h
TK-10 = assay: Growth inhibition of human TK10 cells after 48 hrs by SRB assay; type: functional; settings: TK-10, 48 h
SK-MEL-5 = assay: Growth inhibition of human SK-MEL-5 cells after 48 hrs by SRB assay; type: functional; settings: SK-MEL-5, 48 h
HCT-15 = assay: Growth inhibition of human HCT15 cells after 48 hrs by SRB assay; type: functional; settings: HCT-15, 48 h
IGROV-1 = assay: Growth inhibition of human IGROV1 cells after 48 hrs by SRB assay; type: functional; settings: IGROV-1, 48 h
PC-3 = assay: Growth inhibition of human PC3 cells after 48 hrs by SRB assay; type: functional; settings: PC-3, 48 h
OVCAR-3 = assay: Growth inhibition of human OVCAR3 cells after 48 hrs by SRB assay; type: functional; settings: OVCAR-3, 48 h
MDA-MB-231 = assay: Growth inhibition of human MDA-MB-231 cells after 48 hrs by SRB assay; type: functional; settings: MDA-MB-231, 48 h
SK-MEL-28 = assay: Growth inhibition of human SK-MEL-28 cells after 48 hrs by SRB assay; type: functional; settings: SK-MEL-28, 48 h
HL-60(TB) = assay: Growth inhibition of human HL-60(TB) cells after 48 hrs by SRB assay; type: functional; settings: HL-60, 48 h
SNB-75 = assay: Growth inhibition of human SNB75 cells after 48 hrs by SRB assay; type: functional; settings: SNB-75, 48 h
SR = assay: Growth inhibition of human SR cells after 48 hrs by SRB assay; type: functional
MOLT-4 = assay: Growth inhibition of human MOLT4 cells after 48 hrs by SRB assay; type: functional; settings: MOLT-4, 48 h
[10] = Growth inhibition of human HCC2998 cells after 48 hrs by SRB assay; type: functional; settings: HCC 2998, 48 h
UACC-62 = assay: Growth inhibition of human UACC62 cells after 48 hrs by SRB assay; type: functional; settings: UACC-62, 48 h
NCI-H522 = assay: Growth inhibition of human NCI-H522 cells after 48 hrs by SRB assay; type: functional; settings: NCI-H522, 48 h
SW-620 = assay: Growth inhibition of human SW620 cells after 48 hrs by SRB assay; type: functional; settings: SW-620, 48 h
M14 = assay: Growth inhibition of human M14 cells after 48 hrs by SRB assay; type: functional; settings: M14, 48 h
MDA-MB-435 = assay: Growth inhibition of human MDA-MB-435 cells after 48 hrs by SRB assay; type: functional; settings: MDA-MB-435, 48 h
[11] = Growth inhibition of human NCI-ADR-RES cells after 48 hrs by SRB assay; type: functional
ACHN = assay: Growth inhibition of human ACHN cells after 48 hrs by SRB assay; type: functional
HOP-62 = assay: Growth inhibition of human HOP62 cells after 48 hrs by SRB assay; type: functional; settings: HOP-62, 48 h
[12] = Growth inhibition of human UO31 cells after 48 hrs by SRB assay; type: functional; settings: UO-31, 48 h
A498 = assay: Growth inhibition of human A498 cells after 48 hrs by SRB assay; type: functional; settings: A498, 48 h
SNB-19 = assay: Growth inhibition of human SNB19 cells after 48 hrs by SRB assay; type: functional; settings: SNB-19, 48 h

Question: Which results are given for COc1ccc(-c2nn[nH]c2-c2cc(OC)c3c(c2)OCO3)cc1?
Answer: GI50 (CAKI-1): 11 nM; GI50 (A549): 24 nM; GI50 (BT-549): 121 nM; GI50 (OVCAR-8): 40 nM; EC (Paracentrotus lividus [1]): 0.05 µM; EC (Paracentrotus lividus [2]): 0.002 µM; GI50 (MDA-MB-468): 19 nM; GI50 (NCI-H322M): 57 nM; GI50 (SF-268): 101 nM; GI50 (786-0): 32 nM; GI50 (MCF7): < 10 nM; GI50 (RPMI-8226): 33 nM; EC (Paracentrotus lividus [3]): 0.0005 µM; GI50 (KM12): 23 nM; GI50 (SN12C): 61 nM; GI50 (HT-29): 34 nM; GI50 (NCI-H460): 11 nM; GI50 (K562): < 10 nM; GI50 [4]: 17 nM; GI50 [5]: 22 nM; GI50 [6]: 518 nM; GI50 [7]: 23000 nM; GI50 (NCI-H23): 33 nM; GI50 (SK-OV-3): 23 nM; GI50 (SF-295): < 10 nM; GI50 [8]: 49 nM; GI50 (CCRF-CEM): 26 nM; GI50 (HCT-116): 19 nM; GI50 (DU-145): 32 nM; GI50 (NCI-H226): 294 nM; GI50 (COLO 205): 255 nM; GI50 [9]: 17 nM; GI50 (TK-10): 14700 nM; GI50 (SK-MEL-5): 29 nM; GI50 (HCT-15): < 10 nM; GI50 (IGROV-1): 23 nM; GI50 (PC-3): 35 nM; GI50 (OVCAR-3): 10 nM; GI50 (MDA-MB-231): 45 nM; GI50 (SK-MEL-28): 35 nM; GI50 (HL-60(TB)): 23 nM; GI50 (SNB-75): 16 nM; GI50 (SR): < 10 nM; GI50 (MOLT-4): 63 nM; GI50 [10]: 44 nM; GI50 (UACC-62): < 10 nM; GI50 (NCI-H522): < 10 nM; GI50 (SW-620): 14 nM; GI50 (M14): 13 nM; GI50 (MDA-MB-435): < 10 nM; GI50 [11]: < 10 nM; GI50 (ACHN): 40 nM; GI50 (HOP-62): < 10 nM; GI50 [12]: 51 nM; GI50 (A498): < 10 nM

Question: Which results are given for COc1ccc(-c2cnnn2-c2cc(OC)c3c(c2)OCO3)cc1?
Answer: GI50 (CAKI-1): 98 nM; GI50 (A549): 88 nM; GI50 (BT-549): 160 nM; GI50 (OVCAR-8): 284 nM; EC (Paracentrotus lividus [1]): 0.5 µM; EC (Paracentrotus lividus [2]): 0.1 µM; GI50 (MDA-MB-468): 62 nM; GI50 (NCI-H322M): 673 nM; GI50 (SF-268): 611 nM; GI50 (786-0): 363 nM; GI50 (MCF7): 47 nM; GI50 (RPMI-8226): 253 nM; EC (Paracentrotus lividus [3]): 0.01 µM; GI50 (KM12): 60 nM; GI50 (SN12C): 486 nM; GI50 (HT-29): 40 nM; GI50 (NCI-H460): 55 nM; GI50 (K562): 41 nM; GI50 [4]: 157 nM; GI50 [5]: 154 nM; GI50 [6]: 4170 nM; GI50 [7]: 74900 nM; GI50 (SK-OV-3): 271 nM; GI50 (SF-295): 73 nM; GI50 [8]: 374 nM; GI50 (CCRF-CEM): 132 nM; GI50 (HCT-116): 64 nM; GI50 (DU-145): 232 nM; GI50 (NCI-H226): 4670 nM; GI50 (SNB-19): > 100000 nM; GI50 (COLO 205): 53 nM; GI50 [9]: 95 nM; GI50 (SK-MEL-5): 235 nM; GI50 (HCT-15): 45 nM; GI50 (IGROV-1): 123 nM; GI50 (PC-3): 150 nM; GI50 (OVCAR-3): 53 nM; GI50 (MDA-MB-231): 135 nM; GI50 (SK-MEL-28): 725 nM; GI50 (HL-60(TB)): 51 nM; GI50 (SNB-75): 119 nM; GI50 (SR): 41 nM; GI50 (MOLT-4): 122 nM; GI50 [10]: 258 nM; GI50 (UACC-62): 72 nM; GI50 (NCI-H522): 21 nM; GI50 (SW-620): 56 nM; GI50 (M14): 61 nM; GI50 (MDA-MB-435): 22 nM; GI50 [11]: 38 nM; GI50 (ACHN): 607 nM; GI50 (HOP-62): 125 nM; GI50 [12]: 692 nM; GI50 (A498): 49 nM
